According to ChEMBL document CHEMBL3243941, “Hydrolysis of 3-chloro-3-cephems. Intramolecular nucleophilic attack in cefaclor” (J Med Chem, 1977):
In brackets after ≈: the same amount, converted by molar mass.

Tests used:
Shigella sp. = assay: Antibacterial activity against Shigella sp. N9 assessed as growth inhibition; type: functional
Escherichia coli = assay: Antibacterial activity against Escherichia coli N10 assessed as growth inhibition; type: functional
Klebsiella aerogenes = assay: Antibacterial activity against Enterobacter aerogenes X68 assessed as growth inhibition; type: functional
Klebsiella pneumoniae = assay: Antibacterial activity against Klebsiella pneumoniae X26 assessed as growth inhibition; type: functional
[1] = Antibacterial activity against Salmonella heidelberg X514 assessed as growth inhibition; type: functional, Salmonella enterica subsp. enterica serovar Heidelberg; conditions: Salmonella enterica
[2] = Hydrolytic stability of the compound assessed as beta-lactum ring opening rate at pH 10 at 35 degC by UV method; type: physicochemical; conditions: buffer
Summary of the method: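 Pseudo-first-order rate constants for β-lactam ring opening, measured by UV at pH 10.0 and 35 °C and reported as k_obsd (s−1).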

MIC (Shigella sp.) [µg/mL]	MIC (Escherichia coli) [µg/mL]	MIC (Klebsiella aerogenes) [µg/mL]	MIC (Klebsiella pneumoniae) [µg/mL]	MIC [1] [µg/mL]	k obsd [2] [s⁻¹]	SMILES
					0.000183	O=C(COc1ccccc1)N[C@@H]1C(=O)N2C(C(=O)O)=C(Cl)CS[C@H]12
					0.000287	N[C@@H](C(=O)N[C@@H]1C(=O)N2C(C(=O)O)=C(Cl)CS[C@H]12)c1ccccc1 [CEFACLOR ANHYDROUS]

Further lines, the compound ahead of its results:

SMILES	MIC (Shigella sp.) [µg/mL]	MIC (Escherichia coli) [µg/mL]	MIC (Klebsiella aerogenes) [µg/mL]	MIC (Klebsiella pneumoniae) [µg/mL]	MIC [1] [µg/mL]	k obsd [2] [s⁻¹]
O=C(Cc1cccs1)N[C@@H]1C(=O)N2C(C(=O)O)=C(Cl)CS[C@H]12	17.5 (≈ 48.8 µM)	21.2 (≈ 59.1 µM)	0.9 (≈ 2.51 µM)	0.8 (≈ 2.23 µM)	0.9 (≈ 2.51 µM)	0.000131
CC1=C(C(=O)O)N2C(=O)[C@@H](NC(=O)Cc3cccs3)[C@H]2SC1	120 (≈ 355 µM)	116 (≈ 343 µM)	30 (≈ 88.6 µM)	10 (≈ 29.5 µM)	29 (≈ 85.7 µM)	1.07e-05
CC(=O)OCC1=C(C(=O)O)N2C(=O)[C@@H](NC(=O)Cc3cccs3)[C@H]2SC1 [CEPHALOTHIN]	14 (≈ 35.3 µM)	15 (≈ 37.8 µM)	3 (≈ 7.57 µM)	1 (≈ 2.52 µM)	1 (≈ 2.52 µM)	9.7e-05
